SMILES strings stand for the structures.

The test system of series [1] is Hepatitis C virus. The experiment in a line: Antiviral activity against HCV genotype 1b infected in human HuH7 cells assessed as cytoprotection after 24 hrs. The class given is functional, organism-based, Hepacivirus hominis. The conditions noted are these: Huh-7, 24 h.
The nature of series [2]: Cytotoxicity against human HuH7 cells after 24 hrs by MTS assay. In kind it is cell-based, Huh-7. A general note: Tetrazolium dyes change colour on reduction, which living cells bring about.
Series [3] relates to Hepatitis C virus. The experiment in a line: Inhibition of HCV genotype 1b NS5B after 90 mins. On the set-up: species or system Hepatitis C virus subtype 1b. The conditions noted are these: 1.5 h.
The subject of series [4] is adenosine deaminase. The experiment in a line: Stability of the compound assessed as compound remaining at 10 uM after 60 mins in presence of bovine adenosine deaminase. In kind it is ADME. The conditions noted are these: cattle, read-out: Stability. A digest of the protocol:
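Nucleosides (10 µM) were incubated at 37 °C with 0.0125 U/mL bovine adenosine deaminase in 0.01 M potassium phosphate pH 6.0 and sampled over 1 h. Reactions were quenched with ice-cold methanol containing 0.2% formic acid. Nucleoside was quantified by LC with triple-quadrupole MS in positive-ion MRM mode, and percent remaining taken at 60 min. Values are the mean of 2 independent experiments in duplicate.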

Series [5] in a line: Plasma clearance in beagle dog at 0.5 mg/kg, iv after 24 hrs by LC-MS/MS analysis. On the set-up: dose 0.5 mg/kg, route intravenous. In kind it is ADME, organism-based, Canis lupus familiaris. The gist of the method:
(§1)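 Groups of 3 non-naive male beagle dogs received one dose as a solution in 5/5/5/85 ethanol/[…]/polyethylene glycol/50 mM aqueous citrate buffer (pH 3.3). Dosing was either 0.5 mg/kg by IV infusion or 1 mg/kg orally. EDTA-K3 plasma was sampled over 24 h, precipitated with acetonitrile (60% final), dried, reconstituted in 20% acetonitrile, and analysed by LC/MS/MS in positive-ion MRM mode.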

A short description of series [6]: Volume of distribution in beagle dog at 0.5 mg/kg, iv after 24 hrs by LC-MS/MS analysis. The class given is ADME, organism-based, Canis lupus familiaris. On the set-up: dose 0.5 mg/kg, route intravenous. The conditions noted are these: in vivo. A digest of the protocol: as §1
A short description of series [7]: Elimination half life in beagle dog plasma at 0.5 mg/kg, iv after 24 hrs by LC-MS/MS analysis. The class given is ADME, organism-based, Canis lupus familiaris. The arrangement: dose 0.5 mg/kg, route intravenous. A digest of the protocol: as §1
Series [8] in a line: Oral bioavailability in beagle dog at 1 mg/kg. The class given is ADME, organism-based, Canis lupus familiaris. The conditions noted are these: in vivo. The gist of the method:
as §1

Series [9] concerns Hepatocyte. The experiment in a line: Prodrug activation in primary human hepatocytes assessed as compound triphosphate form at 10 uM after 1 hr. In kind it is cell-based. The gist of the method: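 Primary human hepatocytes from two donors were grown confluent (0.88×10^6 cells/well) in Williams E medium with supplement. Cells were exposed to compound (10 µM) for 1 h, then drug-free medium for 23 h, and sampled during and after exposure. Cells were extracted in 70% methanol, dried, and resuspended in 1 mM ammonium phosphate pH 8.5. Triphosphate was quantified by LC/MS/MS. Two independent experiments were run in duplicate.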

The subject of series [10] is Syrian golden hamster. The experiment in a line: Prodrug activation in Golden Syrian hamster liver assessed as compound triphosphate form at 10 mg/kg, po […]. In kind it is organism-based, Mesocricetus auratus. On the set-up: dose 10 mg/kg, route oral. As to conditions: in vivo. A digest of the protocol:
(§2)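 Groups of 12 Golden Syrian hamsters or Sprague–Dawley rats were dosed orally with nucleoside in water. Doses were 20 or 10 mg/kg in hamsters and 2 or 5 mg/kg in rats. Livers were harvested under isoflurane at 1, 4, 8 and 12 h and snap-frozen. Homogenate supernatant was dried, reconstituted in 1 mM ammonium phosphate pH 7.0, and triphosphate measured by LC/MS/MS, with endogenous ATP checked for stability. Values are mean±SD from 3 livers per time point.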

The test system of series [11] is Rattus norvegicus. In words: Prodrug activation in Sprague-Dawley rat liver assessed as compound triphosphate form at 5 mg/kg, po after […]. The arrangement: dose 5 mg/kg, route oral. As to conditions: in vivo; call rule not given here. In kind it is organism-based. A digest of the protocol:
as §2

Series [12] in a line: Oral bioavailability in Sprague-Dawley rat. The class given is ADME, organism-based. As to conditions: in vivo.
The subject of series [13] is Huh-7. The experiment in a line: Prodrug activation in human HuH7 cells assessed as compound triphosphate form at 10 uM after 24 hrs. As to conditions: huh-7, 24 h.
Series [14] in a line: Plasma clearance in rat. In kind it is ADME, organism-based.
The subject of series [15] is Syrian golden hamster. The experiment in a line: Prodrug activation in Golden Syrian hamster liver assessed as compound triphosphate form at 20 mg/kg, po after 4 to 24 hrs. In kind it is organism-based, Mesocricetus auratus. The arrangement: dose 20 mg/kg, route oral. The conditions noted are these: in vivo.
Series [16] relates to Rattus norvegicus. In words: Prodrug activation in Sprague-Dawley rat liver assessed as compound triphosphate form at 2 mg/kg, po after 4 to 24 hrs. As to conditions: in vivo. In kind it is organism-based. On the set-up: dose 2 mg/kg, route oral.

`CC(C)(C)C(=O)SCCOP(=O)(OCCSC(=O)C(C)(C)C)OC[C@H]1O[C@@H](c2cnc3c(=O)[nH]c(N)nn23)[C@](C)(O)[C@@H]1O`: the EC50 (in general, the concentration at which the effect is half-maximal) in [1] is 9.54 µM.
In the case of `C[C@@]1(O)[C@H](O)[C@@H](CO)O[C@H]1c1c[nH]c(N)nc1=O`, the 50% effective concentration (EC50) in series [1] was above 89 µM. The CC50 (in general, the concentration giving 50% cytotoxicity) at 24 h in series [2] was above 89 µM. For the same compound, the IC50 (commonly the midpoint of a concentration-inhibition curve) in series [3] came to 13.4 µM.
With `C[C@@]1(O)[C@H](O)[C@@H](CO)O[C@H]1c1ccc2c(N)ncnn12`, the EC50 in [1] came out at 1.98 µM. In series [2], this compound came in with a CC50 at 24 h of 85 µM. This compound displayed an IC50 in series [3] of 0.31 µM. The remaining at 1 h, 10 µM in series [4] was 100%. Also, the clearance (as a rule, the volume of plasma or blood freed of the substance per unit of time) in series [5] is 6.67 mL/min/kg. Besides, in [6], the Vd (as a rule, a proportionality between amount in the body and measured concentration, not a real space) was 1.66 L/kg. Moreover, the half-life (usually the time in which the quantity being followed falls by half) in series [7] was above 7 h. For the same compound, the bioavailability (usually the share of a dose that reaches the circulation, judged against a reference dose that is usually intravenous) was 70% in series [8] and 50% in [12]. Also, the Drug metabolism entry is listed as “Active” in series [9], “Active” in series [10], “Active” in [11] and “Not Active” in [13].
Consider `C[C@@]1(O)[C@H](O)[C@@H](CO)O[C@H]1n1ccc(N)nc1=O`, for which the EC50 in [1] is 4.07 µM. The compound also came in with a CC50 at 24 h in [2] above 89 µM. In series [3], this compound yielded an IC50 of 0.73 µM.
In the case of `C[C@@]1(O)[C@H](O)[C@@H](CO)O[C@H]1n1cnc2c(N)ncnc21`, the EC50 in series [1] worked out at 0.35 µM. The same compound gave a CC50 at 24 h in series [2] of 66 µM. In series [3], the IC50 came out at 6.83 µM. Also, the remaining at 1 h, 10 µM in series [4] was 94%. In addition, the clearance in series [14] is above 200 mL/min/kg.
For the compound `C[C@@]1(O)[C@H](O)[C@@H](CO)O[C@H]1c1cnc2c(N)ncnn12`, in [1], the EC50 came to 1.28 µM. The compound further registered a CC50 at 24 h in series [2] above 89 µM. In series [3], this compound displayed an IC50 of 2.1 µM. Further, the remaining at 1 h, 10 µM in series [4] was found to be 55%.
Take `C[C@@]1(O)[C@H](O)[C@@H](CO)O[C@H]1c1c[nH]c(=O)[nH]c1=O`: in series [1], the EC50 is above 89 µM. Besides, the CC50 at 24 h in series [2] was above 89 µM. In series [3], half-maximal inhibition (IC50) was put at 13.4 µM.
With `CC(C)(C)C(=O)SCCOP(=O)(OCCSC(=O)C(C)(C)C)OC[C@H]1O[C@@H](n2cnc3c(=O)[nH]c(N)nc32)[C@](C)(O)[C@@H]1O`, the EC50 in series [1] amounted to 0.05 µM.
Consider `C[C@@]1(O)[C@H](O)[C@@H](CO)O[C@H]1n1ccc2c(N)ncnc21` [BETA-2'-C-METHYL-7-DEAZA-ADENOSINE], for which the concentration for a half-maximal effect (EC50) in [1] is 0.08 µM. This compound also registered a CC50 at 24 h in series [2] above 89 µM. The same compound came in with an IC50 in [3] of 0.3 µM. Moreover, in series [4], the remaining at 1 h, 10 µM came to 98%. Also, the Drug metabolism entry in [15] and in [16] was “Active” throughout.
`C[C@@]1(O)[C@H](O)[C@@H](CO)O[C@H]1n1cnc2c(=O)[nH]c(N)nc21` [2'-B-METHYL-GUANOSINE]: the EC50 in [1] was 3.25 µM. In addition, in series [2], the CC50 at 24 h is above 89 µM. This compound also yielded an IC50 in [3] of 0.25 µM.
On the same counts, the results for `C[C@@]1(O)[C@H](O)[C@@H](CO)O[C@H]1c1cnc2c(=O)[nH]c(N)nn12` are above 89 µM, above 89 µM and 0.19 µM.
Consider `C[C@@]1(O)[C@H](O)[C@@H](CO)O[C@H]1n1ccc(=O)[nH]c1=O`, for which the EC50 in series [1] turned out to be 15.2 µM. The same compound registered a CC50 at 24 h in [2] above 89 µM. The IC50 in [3] amounted to 1.32 µM.
